The text below walks through data of ChEMBL document CHEMBL1123657, “Anthrapyrazole anticancer agents. Synthesis and structure-activity relationships against murine leukemias” (J Med Chem, 1987).

Experiment [1] concerns L1210. The experiment can be described thus: Compound was tested in vitro against murine L1210 leukemia;IA means inactive. The experiment is classed as functional, cell-based, Mus musculus.
Experiment [2] relates to P388. Nature of the experiment: Inhibition of P388 leukemia cells in mice, measured as percent treated to the control values with the number of 30 day survivors. Type of experiment: functional, Mus musculus. An outline of the steps: (§1)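 P388 leukemia implanted ip in mice; drug given ip on days 1 and 5 (ip/ip; D1,5), dosed in mg/kg per injection. Read-out is treated/control (T/C, %) with cures counted, reported at the optimal dose.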

Experiment [3] relates to P388. The experiment can be described thus: Activity against P388 leukemia cells in mice, by intraperitoneal dosing and net log tumor cell kill was reported. The experiment is classed as functional, Mus musculus.
Experiment [4] relates to P388. The experiment can be described thus: Optimal dose per injection in mg/kg required to inhibit growth of P388 leukemia cells in mice. Type of experiment: functional, Mus musculus. In outline:
as §1

The test system of experiment [5] is L1210. Nature of the experiment: Tested in vitro against murine L1210 leukemia. Type of experiment: functional, cell-based. Conditions: Mus musculus; call rule not given here.
The test system of experiment [6] is B16. Nature of the experiment: Tested for activity against murine B-16 melanoma in mice and percent treated to the control values with the number of 60 day survivors. The experiment is classed as functional, Mus musculus. An outline of the steps:
(§2)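 Murine B-16 melanoma in vivo: tumor implanted ip, compound given ip on days 1–9 (ip/ip; D1–9), dosed as mg/kg per injection. Activity expressed as T/C (%) plus number of cures, taken at the optimal dose.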

The subject of experiment [7] is B16. Nature of the experiment: Optimal dose per injection in mg/kg required to inhibit growth of murine B-16 melanoma in vivo. The experiment is classed as functional, Mus musculus. An outline of the steps:
as §2

For experiment [8], the system named is L1210. Nature of the experiment: Compound was tested in vitro against murine L1210 leukemia; IA is inactive. The experiment is classed as functional, cell-based, Mus musculus.
Experiment [9] deals with P388. The experiment can be described thus: Tested for activity against P388 leukemia cells in mice, by intraperitoneal dosing and percent treated to the control values with the number of 30 day survivors i. Type of experiment: functional, Mus musculus. In outline: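 P388 leukemia implanted intraperitoneally in mice. Compound given ip on days 1 and 5, as mg/kg per injection across a dose series. Read-out is median survival of treated mice as a percentage of untreated controls (T/C %), taken at the optimal dose, with cures noted.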

The IC50 is the concentration that inhibits the measured activity by half. High values mean weaker potency in that assay, low ones greater potency in that assay. For orientation: T/C means the ratio of treated to control. `CCCCCCNc1ccc2c3c(nn2CCO)-c2ccccc2C(=O)c13`: in the experiment on L1210 [1], the IC50 result is reported as “Not Active”. Also, in the experiment on P388 [2], the T/C stood at 98%. The compound also showed an Activity with P388 [3] of -1.6. For the same compound, in the experiment on P388 [4], the Dose was found to be 100 mg/kg.
In the experiment on L1210 [5], `Cl.O=C1c2c(O)ccc(O)c2-c2nn(CCNCCO)c3ccc(NCCN(CCO)CCO)c1c23` gave an IC50 of 430 nM. Besides, the T/C in the experiment on B16 [6] was found to be 342%; in the experiment with P388 [2], 277%. In addition, in the experiment on B16 [7], the Optimal dose was 25 mg/kg. The Activity in the experiment on P388 [3] is recorded as more than 6.6. Also, the Dose in the experiment with P388 [4] worked out at 200 mg/kg.
Turning to `CCN(CC)CCNc1cccc2c1C(=O)c1cccc3c1c-2nn3C.Cl`, the IC50 result in the experiment with L1210 [8] was “Not Active”.
`CCN(CC)CCn1nc2c3c(c(NCCN)ccc31)C(=O)c1ccccc1-2.Cl` returned an IC50 in the experiment with L1210 [5] of 46 nM. In the experiment with P388 [9], this compound had a T/C of 104%. Moreover, the Activity in the experiment with P388 [3] is listed as -1.5. Moreover, the Dose in the experiment on P388 [4] turned out to be 25 mg/kg.
In the experiment with L1210 [5], `CN(C)CCn1nc2c3c(c(NCCNCCO)ccc31)C(=O)c1c(O)ccc(O)c1-2.Cl` displayed an IC50 of 120 nM. Further, the T/C in the experiment with B16 [6] was determined as 183%; with P388 [2], 242%. For the same compound, the Optimal dose in the experiment with B16 [7] came to 3 mg/kg. The same compound showed an Activity in the experiment on P388 [3] of 6.5. This compound registered a Dose in the experiment with P388 [4] of 12.5 mg/kg.
`Cl.NCCCn1nc2c3c(c(NCCNCCO)ccc31)C(=O)c1c(O)ccc(O)c1-2` returned an IC50 with L1210 [5] of 160 nM. In the experiment on B16 [6], this compound returned a T/C of 375%. The compound further had an Optimal dose with B16 [7] of 6.25 mg/kg. In addition, the Activity in the experiment with P388 [3] was more than 6.6. Besides, the Dose with P388 [4] turned out to be 50 mg/kg.
In turn, `O=C1c2c(O)ccc(O)c2C(=O)c2c(NCCNCCO)ccc(NCCNCCO)c21` [MITOXANTRONE] showed an IC50 in the experiment with L1210 [5] of 1.6 nM. Besides, the T/C with B16 [6] stood at 265%; with P388 [2], 267%. In the experiment on B16 [7], this compound displayed an Optimal dose of 0.6 mg/kg. This compound also came in with an Activity in the experiment on P388 [3] of more than 6.8. In the experiment on P388 [4], this compound displayed a Dose of 3 mg/kg.
For `CCN(CC)CCn1nc2c3c(cccc31)C(=O)c1c(NCCNCCO)cccc1-2.Cl`, the IC50 in the experiment on L1210 [5] was determined as 230 nM. Besides, in the experiment on P388 [9], the T/C came out at 117%. The compound also registered an Activity with P388 [3] of -1.3. In the experiment on P388 [4], this compound returned a Dose of 12.5 mg/kg.
Consider `CCN(CC)CCn1nc2c3c(c(NCCN)ccc31)C(=O)c1c(O)ccc(O)c1-2.Cl`, for which 46 nM corresponded to half-maximal inhibition in the experiment with L1210 [5] (IC50). Further, the T/C in the experiment on B16 [6] turned out to be 176%; with P388 [2], 280%. The compound also yielded an Optimal dose in the experiment with B16 [7] of 3.6 mg/kg. In the experiment on P388 [3], this compound registered an Activity of more than 7.1. Further, the Dose in the experiment on P388 [4] turned out to be 12.5 mg/kg.
In turn, `Cl.NCCCNc1ccc2c3c(nn2CCNCCO)-c2c(O)ccc(O)c2C(=O)c13` displayed an IC50 in the experiment with L1210 [5] of 960 nM. The T/C with B16 [6] stood at 338%; with P388 [2] it was 294%. For the same compound, in the experiment with B16 [7], the Optimal dose is 8 mg/kg. This compound also showed an Activity in the experiment on P388 [3] of more than 6.5. In addition, the Dose in the experiment with P388 [4] amounted to 45 mg/kg.
Turning to `COc1cccc2c1C(=O)c1c(O)c3c(c(O)c1C2=O)C[C@@](O)(C(=O)CO)C[C@@H]3O[C@H]1C[C@H](N)[C@H](O)[C@H](C)O1` [DOXORUBICIN], the IC50 with L1210 [5] was 69 nM. For the same compound, the figures for the T/C in the experiment on B16 [6] and with P388 [2] were 434% and 225%, respectively. The same compound came in with an Optimal dose with B16 [7] of 1 mg/kg. The compound also gave an Activity in the experiment on P388 [3] of 5.6. In the experiment on P388 [4], this compound came in with a Dose of 8 mg/kg.
For `CNCCNc1ccc2c3c(nn2CCNCCO)-c2c(O)ccc(O)c2C(=O)c13` [TELOXANTRONE], the IC50 in the experiment on L1210 [5] turned out to be 140 nM. Besides, the T/C with B16 [6] is 357%. In the experiment on B16 [7], this compound showed an Optimal dose of 1.5 mg/kg. The Activity in the experiment on P388 [3] was more than 6.6. In the experiment with P388 [4], this compound registered a Dose of 12.5 mg/kg.
Regarding `Cl.NCCn1nc2c3c(c(NCCNCCO)ccc31)C(=O)c1c(O)ccc(O)c1-2`, the midpoint of inhibition with L1210 [5], the IC50, lay at 580 nM. The T/C is 306% in the experiment with B16 [6] and 270% in the experiment with P388 [2]. For the same compound, in the experiment with B16 [7], the Optimal dose turned out to be 3 mg/kg. In addition, in the experiment on P388 [3], the Activity is more than 6.7. The same compound showed a Dose in the experiment with P388 [4] of 12.5 mg/kg.
In the experiment on L1210 [5], `Cl.O=C1c2c(O)ccc(O)c2-c2nn(CCO)c3ccc(NCCNCCO)c1c23` showed a 50% inhibitory concentration (IC50) of 780 nM. Besides, the T/C in the experiment on B16 [6] is given as 246%; in the experiment on P388 [2], 271%. Also, the Optimal dose with B16 [7] worked out at 80 mg/kg. The Activity in the experiment on P388 [3] is 6.8. Also, the Dose with P388 [4] is 200 mg/kg.
